# PRMT1 inh: PRMT1 (human) inhibition, primary screen. inhibition, % at 2.79 µM. Q99873. recombinant PRMT1, activity-based probe fluorescence polarization. AID 652257. 370,000 tested, 1.3% active;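 active = inhibition above about 21% made by adding two undisclosed values, limit read from the data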
# PAD4 inh: inhibitors of human PAD4 | inhibition, % at 6.36 µM | AID 485272 | 330,000 tested, 0.41% active | recombinant PAD4, RCA probe fluorescence polarization;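 active = percent inhibition above a cutoff equal to the mean of all tested compounds plus 3 SD, cut at about 15% in these data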;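 note: 0% = PAD4 with RCA probe and DMSO and 100% = probe without PAD4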
# E coli Lon inh: inhibitors of E. coli Lon protease | P0A9M0 | purified E. coli Lon protease, fluorescence polarization | inhibition, % at 7.94 µM | 360,000 tested, 0.42% active; in the data active = inhibition above about 13%, passing the limit was not always enough;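 note: 0% = enzyme with probe and DMSO and 100% = no enzyme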
# GSTO1 inh: counter-screen for RBBP9 inhibitors: inhibitors of human GSTO1; 300,000 tested, 1.1% active; inhibition, % at 5.96 µM; recombinant GSTO1, activity-based probe fluorescence polarization; P78417;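 active = inhibition above the campaign mean inhibition plus 3 SD, cut at about 35% in these data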;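 note: 0% = GSTO1-1 with DMSO and 100% = wells lacking GSTO1-1 enzyme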
# Target sequence (P78417 whole entry, looked up): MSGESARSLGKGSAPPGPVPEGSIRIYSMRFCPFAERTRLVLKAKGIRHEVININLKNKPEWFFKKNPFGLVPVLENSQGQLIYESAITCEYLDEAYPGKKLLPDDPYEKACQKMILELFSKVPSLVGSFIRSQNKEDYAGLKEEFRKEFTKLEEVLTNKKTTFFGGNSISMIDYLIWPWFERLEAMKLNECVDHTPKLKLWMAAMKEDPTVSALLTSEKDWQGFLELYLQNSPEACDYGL
# TDP2 inh: blocks human TDP2 phosphodiesterase activity; O95551; recombinant TDP2, T5PNP hydrolysis, p-nitrophenol absorbance 415 nm; inhibition, % at 12.8 µM; 370,000 tested, 0.34% active; AID 720702;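 active = inhibition above the mean of all tested compounds plus 3 SD, set per campaign, cut at about 25% in these data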;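 note: 0% = DMSO with enzyme and 100% = buffer with substrate but no TDP2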
# Target sequence (O95551 whole entry, looked up): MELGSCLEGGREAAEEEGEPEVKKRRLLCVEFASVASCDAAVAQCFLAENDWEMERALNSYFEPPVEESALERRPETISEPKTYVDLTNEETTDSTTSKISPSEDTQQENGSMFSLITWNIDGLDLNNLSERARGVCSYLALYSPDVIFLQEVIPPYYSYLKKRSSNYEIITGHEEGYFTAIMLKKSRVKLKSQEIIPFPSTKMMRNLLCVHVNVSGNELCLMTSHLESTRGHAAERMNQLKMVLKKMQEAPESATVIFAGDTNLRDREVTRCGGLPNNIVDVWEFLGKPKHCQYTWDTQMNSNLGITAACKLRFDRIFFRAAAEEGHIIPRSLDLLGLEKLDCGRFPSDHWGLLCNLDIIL
#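 test system = human TDP2 enzyme | input = TDP2 enzyme at 120 nM final | medium = 50 mM Tris-HCl pH 7.5 with Mg2+, KCl, DTT, BSA | also added = T5PNP substrate, 5 mM | times = 2 h at 37 °C | technique = epi absorbance | benchmarks = high control without enzyme, low control DMSO plus TDP2 | replication = each compound tested once, singlicate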
# TDP2 confirm: confirmation of human TDP2 inhibitors | shares compounds with TDP2 inh | recombinant human TDP2, absorbance read-out | inhibition, % at 12.8 µM | 1,100 tested, 22% active | AID 743263; in the data active = inhibition above about 25%;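 note: 0% = vehicle with enzyme and 100% = no enzyme buffer only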
# Starred values were filed as active, the others as inactive; / = no result shown. Only some compounds are listed: those with a hit (about 2.5% of all), similar ones and a draw of the others.
SMILES,PRMT1 inh,PAD4 inh,E coli Lon inh,GSTO1 inh,TDP2 inh,TDP2 confirm
CC1=NN(c2ccccc2)C(=O)C1N=Nc1ccc(N)cc1 (centres undefined),3.2,-9.5,-14.0,21.6,28.8*,-1.1
COc1cccc(N2CC(NS(=O)(=O)c3cccnc3)CC2=O)c1 (centres undefined),-3.5,4.4,3.3,-1.9,28.7*,-4.7
O=C(Cn1cnc([N+](=O)[O-])c1)Nc1ccc(F)c(Cl)c1,-3.7,/,-7.6,/,28.6*,-8.3
CCN1CCN(C2=C(NS(=O)(=O)c3ccc(C)cc3)C(=O)c3ccccc3C2=O)CC1,2.9,-12.5,9.0,29.8,24.7*,13.1
CCCCC1=CC2=C(c3ccco3)C(=O)C(C)(OC(=O)c3ccc(OC)cc3)C(=O)C2=CN1CCCN(CC)CC (centres undefined),6.6,-5.3,27.9,-1.5,5.7,/
COc1ccc(/C=N/NC(=O)c2nnn(-c3nonc3N)c2CN(C)c2ccccc2)cc1,-3.0,4.8,2.1,2.4,26.9*,6.8
Cc1ccccc1C(OCC(O)CN1CCN(CCO)CC1)c1ccccc1 (centres undefined),-0.8,-5.2,-1.6,4.6,26.6*,7.4
O=C(Cc1ccc(F)cc1)N[C@@H]1c2ccccc2CC[C@@H]1OCc1ccccc1,5.7,-0.7,0.2,/,4.5,/
O=C(Nc1ccc(NC(=O)c2ccco2)cc1)c1ccco1,-4.7,3.1,-8.3,3.0,28.4*,8.8
COc1ccccc1/C=C/C(=O)OCC(=O)Nc1ccc(Cl)cn1,-0.1,-3.5,-0.5,0.7,29.1*,-1.4
O=C(NCc1ccccc1Cl)C1CCCN(c2nc3ccccc3o2)C1 (centres undefined),12.6,/,/,/,-3.9,/
CC(C)N1Cc2nnn(Cc3ccccc3)c2-c2cc(N3CCCC3)ccc2S1(=O)=O,-1.0,/,/,/,1.4,/
Cc1nc(COC(=O)c2cc(O)c3ccccc3c2O)cs1,10.9,/,-5.3,/,25.5*,6.0
Cc1[nH][nH]c(=O)c1C(c1ccc(-c2ccc(Cl)c(C(=O)O)c2)o1)c1c(C)[nH][nH]c1=O,12.8,/,-6.7,/,50.9*,-4.8
COc1cc(OC)c(OC)cc1CN1CCN(Cc2ccc(SC)cc2)CC1,-0.6,-7.2,-2.2,-1.3,24.9*,-0.6
CC1=CC2(O)OCCN(CCO)C2=CC1=O (centres undefined),15.2,-1.7,-5.2,23.1,32.5*,9.3
O=C(O)c1ccc(Cl)c2c1C1C=CCC1C(c1ccccn1)N2 (centres undefined),/,12.5,/,11.1,/,/
O=C(c1ccc(Cl)c(Cl)c1)N1CCC(Oc2cccnc2)CC1,1.9,/,/,/,-0.6,/
COc1cc(C(C)=O)ccc1OCC(O)CN1CCN(c2ccccn2)CC1 (centres undefined),-3.3,-5.1,10.5,12.3,26.3*,-1.1
Cc1cccc(NC(=O)C(Cc2ccccc2)c2nn[nH]n2)c1C (centres undefined),-0.5,-1.7,2.3,3.8,27.9*,2.0
COC(=O)C[C@H]1CC[C@@H]2[C@H](COc3ccc(NC(=O)C(C)C)cc3C(=O)N2C)O1,3.6,/,/,/,-7.7,/
O=S(=O)(NC1CCSc2ccccc21)c1ccc(Cl)nc1 (centres undefined),-2.1,2.2,-3.4,0.8,28.5*,-1.5
COc1ccc(C)cc1NC(=S)NN1CCN(C)CC1,4.1,-3.1,-0.6,0.9,29.0*,0.7
Cc1nc2ccc(S(=O)(=O)NCC(=O)NCc3cccs3)cc2s1,2.2,/,/,/,5.3,/
COc1ccccc1N1CCN(CCCCOc2c(OC)cccc2OC)CC1,-0.4,-3.6,-1.4,0.0,27.2*,-4.5
SMILES,PRMT1 inh,PAD4 inh,E coli Lon inh,GSTO1 inh,TDP2 inh,TDP2 confirm
Cn1c(-c2ccccc2)cnc1NCc1ccccc1,-3.1,-2.4,-2.7,3.7,29.2*,-4.9
CC1=NN(c2ccc(S(=O)(=O)O)cc2C)C(=O)C1,9.4,-15.2,-2.5,23.9,33.9*,37.6*
COC(=O)[C@]12C[C@H](CC(=O)NCc3ccc(C)o3)C(=O)N(Cc3cccc4ccccc34)C1=C[C@H](C(C)(C)C)O[C@@H]2C,6.5,/,/,/,-5.6,/
COc1cc(N)c2ncccc2c1Br,17.5,/,-25.9,/,76.2*,50.7*
O=C(NN1C(=O)c2ccccc2C1=O)C1C2CCCCC21 (centres undefined),-2.1,-5.9,6.0,13.8,4.6,/
CC(=O)Nc1ccc(NC(=O)CCS(=O)(=O)c2ccc3c(c2)oc(=O)n3C)cc1,1.4,1.4,-1.7,1.9,-21.3,/
CCN(CC)C(=O)c1oc(=O)c2ccccc2c1-c1ccc(C)cc1,-9.8,/,/,/,-6.9,/
COc1ccc(S(=O)(=O)N2CCCCC2)cc1NC(=O)CCC(=O)N1CCC(c2ccccc2)=N1,-8.9,/,-5.8,/,-11.4,/
O=C(O)c1ccc(N/N=C/c2ccc(-c3ccc(Br)cc3)o2)cc1,8.0,-1.6,-1.5,17.7,-15.7,/
N#Cc1cccc(Cn2ccc3ccc(-c4ccc5ccn(Cc6cccc(C#N)c6)c5c4)cc32)c1,-4.2,/,/,/,1.0,/
CCOC(=O)[C@@]12CN(C(=O)OC(C)(C)C)CC=C1N(Cc1ccc(OC)cc1)C(=O)[C@H]2CC(=O)NCC12CC3CC(CC(C3)C1)C2,2.0,/,/,/,-1.2,/
O=C(O)CCSc1ccccn1,19.3,-6.4,-3.0,7.3,0.5,/
CCc1ccc(-n2c(=O)c3ccccc3n3c(=S)[nH]nc23)cc1,-2.5,2.3,-9.5,7.4,2.5,/
COC(=O)c1ccc(OCC(O)CNCC(c2ccc(OC)cc2)N(C)C)c(OC)c1 (centres undefined),1.4,1.7,-1.8,2.1,26.1*,12.9
O=C(OC12CCCN(C1)/C(=C/c1cccc(Cl)c1)C2)c1ccno1 (centres undefined),-5.0,/,/,/,0.7,/
COc1ccc(CNCCCC(=O)Nc2c(Cl)ccc(C)c2Cl)cc1OC,-2.3,-1.1,-1.1,1.6,29.5*,8.2
CCOC(=O)c1c2c(n(Cc3ccccc3)c1C)C(=O)C(=O)c1ccccc1-2,-0.1,/,11.3,/,51.2*,73.1*
CC(C)C[C@H]1COc2cc(Br)ccc2S(=O)(=O)N1Cc1cn(Cc2ccc(C(F)(F)F)cc2)nn1,-2.6,/,/,/,5.4,/
Cc1ccc(C2C(C#N)=C(N)Oc3n[nH]c(-c4cccs4)c32)s1 (centres undefined),2.8,9.3,1.9,17.4,34.3*,0.4
CCN1C(=O)CC(Sc2ccccc2C(=O)O)C1=O (centres undefined),-0.7,3.0,-5.1,19.2,14.3,/
CCn1c2ccccc2c2cc(C=NNC(=O)c3cc(-c4ccc(OC)cc4)n[nH]3)ccc21,-0.9,/,/,/,-3.8,/
Cc1ccc(CN2CCSCC2)cc1,0.7,-2.7,-1.0,-2.1,26.0*,7.8
O=[N+]([O-])c1ccc(Oc2ccc(-c3nnco3)cc2)c(Cl)c1,-4.2,0.4,-2.4,-2.0,46.5*,4.0
Cc1cc2nc(-c3ccc(SCC(=O)NC(C)C)nc3)[nH]c2cc1C,/,0.1,/,-4.9,/,/
FC(F)(F)c1cc(Cl)c2nc(-c3ccc(Cl)cc3)c(Cc3ccccc3)n2c1,-3.5,/,-14.0,/,-5.0,/
